Each structure is given as a SMILES string.

The series in a line: Toxicity liver stage against HepG2, at 10uM. Type of series: cell-based. Also on record: test concentration 10 uM, cell line HepG2-A16-CD81EGFP. Particulars: human, HepG2-A16-CD81EGFP cells; read-out: INHIBITION
An outline of the steps: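 Uninfected HepG2-A16-CD81EGFP cells, 3 × 10^3 per well, 1536-well, plated on prespotted compound at 10 μM final, parasite-free screening media added to match infected plates; puromycin 10 μM positive, DMSO 0.5% negative; run in parallel with 48 h PbLuc assay at 37 °C, 5% CO2; viability by CellTiter-Glo luminescence, normalized to controls.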
Turning to `c1ccc(CNC[C@H]2Cn3ccnc3CO2)cc1`, the cytotoxicity at 10 µM was -5.25%.

Regarding `c1cc(-c2c[nH]c([C@@H]3COCCN3C3CCCCC3)n2)ccn1`, the cytotoxicity at 10 µM came to 7.66%.

In the case of `CN1C(=O)COc2ccc(NC(=O)CCc3nc4cccnc4[nH]3)cc21`, the cytotoxicity at 10 µM was -1.23%.

For the compound `COc1ccc(-c2n[nH]c(C)c2CC(=O)NCC2CCCO2)cc1` (configuration not stated), the cytotoxicity at 10 µM was -11.6%.

`c1ccc2c(c1)CCN2c1nc(N2CCOCC2)c2nn[nH]c2n1`: the cytotoxicity at 10 µM is -3.29%.

Consider `O=S(=O)(NCCn1ccc(-c2ccccn2)n1)C1CCCCC1`, for which the cytotoxicity at 10 µM stood at 8.63%.

With `O=C(c1ccoc1)N1CCC2(C1)CN(c1ncccn1)C2`, the cytotoxicity at 10 µM was -5.55%.

With `CCn1c(SCC(=O)N2CCCC2)nc2cc(C)[nH]c2c1=O`, the cytotoxicity at 10 µM was 7.44%.

For `CC(C)CCn1[nH]c(CNc2ccc(Cl)cc2)nc1=O`, the cytotoxicity at 10 µM was determined as 1.33%.

On to `COc1ccc(-c2ccnc3nc(N4CCCC4)[nH]c(=O)c23)cc1OC`, for which the cytotoxicity at 10 µM worked out at 9.29%.

On to `O=C1CSC(c2ccncc2)c2c[nH]nc2N1` (configuration not stated), for which the cytotoxicity at 10 µM is 13%.

Regarding `Fc1cccc(CN2CCC[C@@H](Cn3nnc(-c4ccccn4)n3)C2)c1`, the cytotoxicity at 10 µM is 3.33%.

For `c1cc(C2CCN(c3cncnc3)CC2)ccn1`, the cytotoxicity at 10 µM stood at 2.58%.

As for `COCC(=O)N1CCC(O)(CN2CCN(c3ccccc3)CC2)C1` (configuration not stated), the cytotoxicity at 10 µM is -2.38%.

Consider `COCCOCC(=O)N1C[C@@H]2CC[C@H](Oc3ccccc3Cl)[C@@H]2C1`, for which the cytotoxicity at 10 µM is -10.9%.

Consider `Cc1ccc2cc(CNCCN3CCCC3)c(=O)[nH]c2c1`, for which the cytotoxicity at 10 µM was -1.89%.

As for `Cc1nccc(CN2CC[C@@]3(CCCN3Cc3ccccc3)[C@@H](O)C2)n1`, the cytotoxicity at 10 µM was -6.05%.

Take `COCc1cc(O)nc(C2CCCN(Cc3ccc(F)cc3)C2)n1` (configuration not stated): the cytotoxicity at 10 µM was -9.88%.

Take `CC(=O)N1CCN([C@@H]2CC[C@@H](N(C)C(=O)C3CCCCC3)[C@H]2O)CC1`: the cytotoxicity at 10 µM is -10.6%.

In the case of `CC1c2ccc(F)cc2CCN1C(=O)c1nc(=O)[nH][nH]1` (configuration not stated), the cytotoxicity at 10 µM was found to be 15.6%.

As to `Cc1nn(C)c2ncc(CNCCc3ccccn3)cc12`, the cytotoxicity at 10 µM was determined as 4.13%.

Consider `CNS(=O)(=O)CCCNC(C)(C)c1nc(C)cs1`, for which the cytotoxicity at 10 µM turned out to be 11.1%.

With `Cc1ccc(C(=O)N(CC(=O)O)CC(C)C)cc1F`, the cytotoxicity at 10 µM is -4.07%.

Turning to `COCCCOc1ccc(C(=O)N(C)CCC(C)C)cn1`, the cytotoxicity at 10 µM came to 6.19%.

Turning to `CN1CCOC(CNCC(=O)NCCC2=CCCCC2)C1` (configuration not stated), the cytotoxicity at 10 µM was -3.57%.

Consider `Cc1ccc(F)c2c1N(C(=O)c1ccc(S(C)(=O)=O)cc1)CCC2`, for which the cytotoxicity at 10 µM worked out at 2.97%.

`CCc1cnc(CNc2cccc3c2CCN(S(=O)(=O)CC)C3)o1`: the cytotoxicity at 10 µM was -52.5%.

For `CC(Cn1cncn1)NC(=O)NCC(C)(C)Cc1ccccc1` (configuration not stated), the cytotoxicity at 10 µM is 17%.

On to `Cc1noc(CCCC(=O)NCC(c2ccco2)N2CCCCC2)n1` (configuration not stated), for which the cytotoxicity at 10 µM worked out at 13.1%.

For the compound `Cc1nc(CCCNC(=O)c2c(F)cccc2Br)n[nH]1`, the cytotoxicity at 10 µM was -1.39%.

Consider `CCn1cc(C#N)c(=O)c2cc(Br)ccc21`, for which the cytotoxicity at 10 µM was 1.35%.

As for `Cc1cc(C2CCCN2C(=O)NCc2cccnc2N(C)C)on1` (configuration not stated), the cytotoxicity at 10 µM was -8.1%.

Turning to `NC(=O)C1CCN(CCc2ccc(NCc3cscn3)cc2)CC1`, the cytotoxicity at 10 µM was determined as 3.69%.

Regarding `Cc1csc(C2CCCCN2C(=O)CCn2cncn2)n1` (configuration not stated), the cytotoxicity at 10 µM was -6.32%.

On to `O=C(c1cc(F)cc2[nH]cnc12)N1CCCC1Cn1cccn1` (configuration not stated), for which the cytotoxicity at 10 µM came out at 7.39%.

Regarding `CCC(Nc1ccc(Oc2cccc(C#N)c2)cc1)C(N)=O` (configuration not stated), the cytotoxicity at 10 µM stood at 35.2%.

Regarding `O=S(=O)(Nc1cn[nH]c1)c1ccc(F)c(Br)c1`, the cytotoxicity at 10 µM is -11.5%.

Take `O=C(NCCn1cccc1)C1CCCOC1` (configuration not stated): the cytotoxicity at 10 µM turned out to be 3.03%.

For the compound `Cc1cc(C)cc(CN2CCCC2c2noc(C)n2)c1` (configuration not stated), the cytotoxicity at 10 µM came to 9.86%.

On to `CS(=O)(=O)Cc1ccc(NC(=O)Cc2cccnc2)cc1F`, for which the cytotoxicity at 10 µM amounted to 1.34%.

`CS(=O)(=O)c1ccc(NC(=O)CSC(F)(F)F)cn1`: the cytotoxicity at 10 µM is 8.28%.

`Cc1noc(C)c1CNC(=O)C(C)Oc1ccccc1F` (configuration not stated): the cytotoxicity at 10 µM is 3%.

Turning to `CC(NCc1ccc(C(C)(C)C)cc1)c1ccc(S(C)(=O)=O)cc1` (configuration not stated), the cytotoxicity at 10 µM amounted to 14.5%.

Take `CC(=O)Nc1ccc(C(=O)N(C)Cc2cccc(F)c2)s1`: the cytotoxicity at 10 µM amounted to 2.82%.

As for `CC(c1ccccc1Cl)N1CCN(C(=O)c2ccc(=O)[nH]c2)CC1` (configuration not stated), the cytotoxicity at 10 µM was -7.85%.

Take `CC(CNC(=O)c1ccn(-c2ccc(F)cc2)n1)Cn1cccn1` (configuration not stated): the cytotoxicity at 10 µM is -41.4%.

As to `c1cncc(OCCNC2Cc3ccccc3C2)c1`, the cytotoxicity at 10 µM came to 4.32%.

Consider `CC(CN1CCOCC1)NC(=O)c1cccc2cn[nH]c12` (configuration not stated), for which the cytotoxicity at 10 µM is -7.18%.

For `CC(C)c1ccc(-n2cc(O)c(C(=O)N3CCC(C(N)=O)CC3)n2)cc1`, the cytotoxicity at 10 µM is -52.6%.

As for `Cc1cc(CN(C)C(=O)CN2CCCC2=O)no1`, the cytotoxicity at 10 µM worked out at 3.05%.

Turning to `Cc1c(C(=O)NC2CC(C)(C)NC(C)(C)C2)cnn1-c1ccc(F)cc1`, the cytotoxicity at 10 µM is -45.7%.

For `CC(C)N(CC1CCCN(Cc2ccon2)C1)C(=O)OC(C)(C)C` (configuration not stated), the cytotoxicity at 10 µM was 7.09%.

Take `CC(C)CCN1CCN(Cc2nc(C3CC3)no2)CC1`: the cytotoxicity at 10 µM was -8.77%.

Regarding `COCCN1CC(=O)c2sc(NC(C)C)nc2C1`, the cytotoxicity at 10 µM was -4.91%.

Consider `OCCNc1nccc(-c2cn3nccc3nc2C2CCCCC2)n1`, for which the cytotoxicity at 10 µM was -0.085%.

`COc1ccccc1S(=O)(=O)N1CCN(C)[C@@H]2CS(=O)(=O)C[C@@H]21`: the cytotoxicity at 10 µM turned out to be 19.3%.

As for `CCSCCNc1cc(C)nc2c(C)c(C)nn12`, the cytotoxicity at 10 µM came to 5.88%.

As to `CNc1ccnc(N2C[C@@H](C)[C@](O)(C3CC3)C2)n1`, the cytotoxicity at 10 µM is -13.1%.

On to `CC(C)(O)CCc1cccc(C(=O)NCC2CN(S(C)(=O)=O)CCO2)c1` (configuration not stated), for which the cytotoxicity at 10 µM worked out at 2.29%.

In the case of `CCN1CC(CN(C)Cc2nc(-c3ccoc3)oc2C)CC1=O` (configuration not stated), the cytotoxicity at 10 µM is -5.13%.

For the compound `Cc1cccc(C)c1OC1CN(Cc2cnc(N3CCOCC3)nc2)C1`, the cytotoxicity at 10 µM came to 3.47%.

`c1ccc(CN2CCC(Nc3ncnc4c3CCNCC4)C2)cc1` (configuration not stated): the cytotoxicity at 10 µM was 8.03%.

For `O=C(O)[C@]12CN(CC3CCC3)C[C@H]1CN(c1cnccn1)C2`, the cytotoxicity at 10 µM is 8.16%.

For `O=C(NCC(O)c1ccc(F)cc1)C1CCN(C2CCCCC2)CC1` (configuration not stated), the cytotoxicity at 10 µM was 5.67%.

As for `Cn1ccnc1-c1nccn1-c1cccc(CN2CCCC2)c1`, the cytotoxicity at 10 µM is -2.36%.

`Cc1nc(O)cc(CCNC(=O)c2ccc(CN3CCCCC3)cc2)n1`: the cytotoxicity at 10 µM is 8.61%.

For the compound `COCCN(C)C[C@@H]1CN(C(=O)c2ccc(O)c(C)c2)C[C@@H]1CO`, the cytotoxicity at 10 µM was -11.8%.

For the compound `CN(C)S(=O)(=O)c1ccc(CNC(=O)c2cn3c(n2)CNCC3)cc1`, the cytotoxicity at 10 µM was found to be 16.9%.

For the compound `O=C(CCn1cnnn1)N1CCCC(CO)(CCc2ccccc2)C1` (configuration not stated), the cytotoxicity at 10 µM is 5.26%.

Take `CCC(C)N(Cc1cccnc1)C(=O)c1ncccc1O` (configuration not stated): the cytotoxicity at 10 µM stood at 14.9%.

`Cc1cc(C)c2[nH]c(=O)c(CN3CCCC(O)(CO)C3)cc2c1` (configuration not stated): the cytotoxicity at 10 µM is -2.25%.

Turning to `O=C1CN(CC[C@@H](O)c2ccccc2)CCN1c1ccccc1Cl`, the cytotoxicity at 10 µM came out at 1.29%.

In the case of `CCc1cc(CN(C)Cc2nc(-c3ccc(OC)cc3F)oc2C)on1`, the cytotoxicity at 10 µM is -3.4%.

For `Cc1[nH]ccc1C(=O)N1CCCC(c2nccn2Cc2cscn2)C1` (configuration not stated), the cytotoxicity at 10 µM is -17.5%.

In the case of `CCn1ccnc1CN(C)C1CCCN(CCc2ccccc2)C1` (configuration not stated), the cytotoxicity at 10 µM is -8.63%.

For `Cc1nccc(CN2CCC(c3nnsc3S(C)(=O)=O)CC2)n1`, the cytotoxicity at 10 µM came to 2.86%.

Regarding `CCN1CCN(CCCNC(=O)NC(C)c2nncn2C)CC1` (configuration not stated), the cytotoxicity at 10 µM was -12.8%.

As to `c1ccc(-c2ccc(CN3CCOC(Cn4cncn4)C3)cc2)cc1` (configuration not stated), the cytotoxicity at 10 µM came to 9.96%.

As for `Cc1cnn(CC2CN(Cc3ccc(-n4cccn4)cc3)CCO2)c1` (configuration not stated), the cytotoxicity at 10 µM is -0.674%.

`CC(C)n1ccnc1CN1CCCN(C(=O)CN(C)C2CC2)CC1`: the cytotoxicity at 10 µM is -3.96%.

In the case of `O=C(c1ccc(N2CCCC2)nn1)N1CCCC(n2cccn2)C1` (configuration not stated), the cytotoxicity at 10 µM is -5.58%.

Consider `CCN(CC)C(=O)c1nnn(-c2ccc(C)cc2)c1C1CC1`, for which the cytotoxicity at 10 µM was -8.35%.

In the case of `Cn1ncc2c(=O)[nH]c(N3CCN(C(=O)c4ccsc4)CC3)nc21`, the cytotoxicity at 10 µM was -6.17%.

Consider `CCC(CN1CCOCC1)n1cncc1-c1ccc2c(c1)CCCN2C` (configuration not stated), for which the cytotoxicity at 10 µM was 8.9%.

On to `COc1cc(CN[C@@H]2COC[C@H]2Cc2cc(C)no2)cc(OC)c1`, for which the cytotoxicity at 10 µM was found to be 0.975%.

With `Cc1c(Br)cccc1C(=O)NCC1CCNCC1`, the cytotoxicity at 10 µM was -16%.

Turning to `Cc1cnccc1-c1cnn(CCNC(=O)C(C)(C)C)c1C1CC1`, the cytotoxicity at 10 µM was -0.459%.

For `Cn1nc(C2CCCN(Cc3cc(F)ccc3F)C2)c2nccnc21` (configuration not stated), the cytotoxicity at 10 µM was -12.9%.

For the compound `Cn1nnc2c1CCN(CC1CC1)C2COCc1ccccc1` (configuration not stated), the cytotoxicity at 10 µM is 6.74%.

Regarding `Cc1nccn1CCC1CCNCC1`, the cytotoxicity at 10 µM was -2.36%.

On to `Cc1ccc(N2CC[C@H]3C[C@H](C(=O)NCc4ccco4)O[C@@H]3C2)cc1`, for which the cytotoxicity at 10 µM stood at 8.8%.

Consider `c1cnc(NC[C@H]2OC[C@@H]3CCN(Cc4cccnc4)C[C@@H]32)nc1`, for which the cytotoxicity at 10 µM was -3.12%.

For `O=C(c1ccsc1)N1CCc2c(COCC3CC3)cncc2C1`, the cytotoxicity at 10 µM stood at 1.65%.

For the compound `O=C(N1CCCO1)[C@@]12CCO[C@@H]1CCN(Cc1cccs1)C2`, the cytotoxicity at 10 µM is -6.36%.

As to `Cc1noc2nc(C3CCN(CC4=CCCOC4)CC3)cc(C(F)F)c12`, the cytotoxicity at 10 µM was found to be 0.307%.

Consider `Cc1cccc(CN2C[C@@H]3COC[C@]3(CNC(=O)c3ccsc3)C2)n1`, for which the cytotoxicity at 10 µM is -1.85%.

Turning to `CN1CC(=O)N(c2cnn(C)c2)CC12CCN(Cc1cccnc1)C2` (configuration not stated), the cytotoxicity at 10 µM was -1.69%.
